# How the values were obtained:
# [1] = biological target: 5-hydroxytryptamine receptor 2B (Homo sapiens, UniProt P41595); assay: Displacement of [3H]-LSD from human recombinant 5-HT2B receptor stably expressed in HEK cells after 90 mins by microbeta scintillation counting method
# Summary of the method: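 Radioligand binding run by the NIMH Psychoactive Drug Screening Program. Otherwise Ki comes from sigmoidal curve fits of triplicate measurements in a single experiment, or is averaged over repeated experiments each run in triplicate.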
# [2] = biological target: Sigma non-opioid intracellular receptor 1 (Homo sapiens, UniProt Q99720); assay: Displacement of [3H]-Pentazocine from human recombinant sigma1 receptor expressed in HEKT cells after 90 mins by microbeta scintillation counting method
# Chain of Sigma non-opioid intracellular receptor 1 (Q99720 whole entry): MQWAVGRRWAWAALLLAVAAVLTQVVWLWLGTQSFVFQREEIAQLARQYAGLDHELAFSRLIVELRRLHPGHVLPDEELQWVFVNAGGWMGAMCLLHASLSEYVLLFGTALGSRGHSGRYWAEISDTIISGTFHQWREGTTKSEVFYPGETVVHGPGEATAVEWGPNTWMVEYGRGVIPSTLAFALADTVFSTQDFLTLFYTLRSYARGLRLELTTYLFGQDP
# Chain of 5-hydroxytryptamine receptor 2B (P41595 whole entry): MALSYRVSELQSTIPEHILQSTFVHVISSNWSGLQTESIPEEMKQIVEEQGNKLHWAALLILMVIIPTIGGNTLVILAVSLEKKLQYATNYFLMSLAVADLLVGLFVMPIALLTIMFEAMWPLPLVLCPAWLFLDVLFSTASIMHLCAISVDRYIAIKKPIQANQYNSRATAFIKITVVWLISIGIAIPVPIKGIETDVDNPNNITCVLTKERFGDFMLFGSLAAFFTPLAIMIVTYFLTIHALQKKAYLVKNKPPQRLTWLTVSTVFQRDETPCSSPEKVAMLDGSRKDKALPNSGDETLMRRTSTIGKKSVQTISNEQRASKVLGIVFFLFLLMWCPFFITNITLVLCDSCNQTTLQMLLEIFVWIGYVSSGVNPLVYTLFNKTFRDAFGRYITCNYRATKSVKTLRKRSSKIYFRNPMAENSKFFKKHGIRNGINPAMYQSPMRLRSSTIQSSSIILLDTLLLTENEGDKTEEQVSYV
SMILES,Ki [1] [nM],Ki [2] [nM]
CC[C@H]1c2ccc3ccccc3c2OC[C@@]1(C)N,2.51,
CC[C@H]1c2cc(-c3ccccc3)ccc2OC[C@@]1(C)N,,12.6
